# The list is not random: actives were taken first. Their share in the collection is about 2.5%.
# SENP6 block = blocks the human protease SENP6 | Q9GZR1 | Recombinant SENP6 catalytic domain, aminoluciferin luminescence | inhibition, % at 10 µM | actives 1.8% (n = 330,000);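 active means inhibition above about 50% at the single tested dose, limit read from the data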;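 further: plate controls were DMSO wells with enzyme for no effect and DMSO wells lacking enzyme for full effect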
# SENP8 block-1 = inhibitors of human SENP8 protease | Q96LD8 | purified SENP8, Z-RLRGG-aminoluciferin cleavage, luminescence | inhibition, % at 10 µM | actives 1.2% (n = 330,000); in the data active means inhibition above about 50%
# Target sequence (Q96LD8 whole entry, looked up): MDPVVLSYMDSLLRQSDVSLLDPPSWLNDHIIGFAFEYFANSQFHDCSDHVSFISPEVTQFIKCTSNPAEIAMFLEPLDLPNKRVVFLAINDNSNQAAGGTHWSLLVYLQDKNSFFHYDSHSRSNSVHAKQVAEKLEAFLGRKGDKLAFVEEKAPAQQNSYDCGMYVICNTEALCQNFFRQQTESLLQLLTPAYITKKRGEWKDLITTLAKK
# SENP8 block-2 = inhibitors of human SENP8 protease | recombinant SENP8, Nedd8 substrate fluorescence | inhibition, % at 20 µM | actives 0.64% (n = 360,000) | AID 602440; in the data active means inhibition mostly above about 40%, no sharp cut-off; inactive means mostly below about 27%
# SENP1 FRET inh = SENP1 (human) catalytic domain inhibition. Q9P0U3. recombinant SENP1 catalytic domain, CyPet-SUMO1-YPet FRET cleavage. inhibition, % at 10 µM. actives 0.21% (n = 360,000). AID 624204;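 active means inhibition at least 30% at 10 µM, raw YFP signal under a set limit, fluorescence ratio 0.5 to 1.5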;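 further: 0% = enzyme with DMSO and 100% = no enzyme wells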
# Target sequence (Q9P0U3 419-644 limits assumed): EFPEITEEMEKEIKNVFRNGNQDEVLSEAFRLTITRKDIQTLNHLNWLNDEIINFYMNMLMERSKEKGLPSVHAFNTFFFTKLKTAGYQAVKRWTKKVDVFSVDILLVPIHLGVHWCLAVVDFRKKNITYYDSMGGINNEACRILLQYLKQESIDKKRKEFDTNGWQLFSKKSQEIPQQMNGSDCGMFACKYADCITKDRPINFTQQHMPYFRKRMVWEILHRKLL
#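 Test system: human SENP1 catalytic domain; medium: Tris pH 8 buffer plus EDTA, NaCl, BME, BSA, NP40, catalase; incubation: 50 min reaction at room temperature; technique: FRET, CFP and YFP emission; controls: no-enzyme low control and enzyme-plus-DMSO high control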
# SENP7 inh = blocks the human protease SENP7; Q9BQF6; inhibition, % at 5 µM; actives 1.5% (n = 330,000); recombinant SENP7, Z-RLRGG-aminoluciferin luminescence, 40 min; AID 434973;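 active means inhibition above about 50% at the single test dose, limit read from the data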;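 further: plate controls were DMSO with enzyme for no effect and no enzyme buffer wells for full effect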
# SENP8 inh conf = SENP8 (human) inhibition, single concentration confirmation; shares compounds with SENP8 block-2; purified SENP8, Nedd8-AMC/pro-Nedd8 cleavage fluorescence, 30 min; inhibition, % at 25 µM; actives 15% (n = 1,400); in the data active means inhibition mostly above about 39%, no sharp cut-off; inactive means mostly below about 34%
# Numbers without * were called inactive; . = no result shown.
SMILES,SENP6 block,SENP8 block-1,SENP8 block-2,SENP1 FRET inh,SENP7 inh,SENP8 inh conf
COc1ccc(C2c3[nH]c4ccccc4c3C[C@H]3C(=O)N(c4ccccc4C(=O)N4CCC[C@H]4C(=O)O)C(=O)N23)cc1 (some centres undefined),-1.6,3.5,42.1*,-47.0,-1.7,1.6
Cc1ccc(C2c3[nH]c4ccccc4c3C[C@H]3C(=O)N(c4ccccc4C(=O)N4CCC[C@H]4C(=O)O)C(=O)N23)cc1 (some centres undefined),2.0,1.3,43.4*,-54.8,-1.2,-6.5
Cc1ccc(S(=O)(=O)N2Cc3ccccc3CC2C(=O)N(C)C)cc1 (centres undefined),.,.,10.6,0.3,.,.
COCCN1Cc2cccc(C(=O)NCc3cccs3)c2C1=O,-4.1,-1.9,42.0*,-1.6,-5.7,5.6
Cn1ccnc1CC(O)(c1ccccc1)c1ccccc1,11.9,-6.2,17.0,-1.8,1.4,.
Cc1ccc(NC(=S)c2nc3ccccc3[nH]2)c(C)c1,49.4,24.6,6.5,0.6,-4.2,.
Cc1c(N=Nc2c(-c3ccc([N+](=O)[O-])cc3)[nH]n(C(N)=S)c2=O)cccc1[N+](=O)[O-],.,.,28.7,3.6,.,.
Cc1ccc2nc(N/C(=N/S(=O)(=O)c3ccc(F)cc3)c3ccccc3)sc2c1,7.9,0.1,-37.4,0.8,4.4,.
O=C(OCn1nnc2ccccc2c1=O)C1CCCCC1,-30.8,-5.3,42.4*,3.4,5.6,12.3
CCOc1ccc(N=C(C)c2ccccc2O)cc1,-19.7,-12.1,41.8*,-0.1,3.7,17.4
Cc1csc2c(N3CCN(C(=O)c4ccc(C(C)(C)C)cc4)CC3)ncnc12,-29.7,-15.0,40.4*,-1.7,0.9,20.1
CC(=O)N/N=C(\C)C1COc2ccccc2O1 (centres undefined),-2.6,5.1,40.8*,1.1,4.8,5.9
COc1cccc(C2c3[nH]c4ccccc4c3C[C@H]3C(=O)N(c4ccccc4C(=O)NCCCN4CCOCC4)C(=O)N23)c1 (some centres undefined),2.0,-11.1,51.1*,-32.7,-6.9,13.5
Cc1ccc(Sc2ncccc2COC(=O)Nc2ccccc2)cc1,15.0,-15.3,40.0*,2.7,-1.0,9.3
COc1ccc(NC(=O)c2ccc(-c3ccc([N+](=O)[O-])cc3)o2)cc1,-17.9,-4.1,17.4,2.3,-8.5,.
Nc1ccc(Cc2ccc(N)c(O)c2)cc1O,.,.,47.6*,-77.6,.,12.4
CCN(CC)CCOc1c(Br)ccc2c1sc1nc3n(c(=O)c12)CCC3,-14.0,6.1,-5.0,-1.9,-2.9,.
COc1cc(OC)c(C(=O)Oc2ccc3c(c2)OCO3)cc1OC,8.0,3.8,14.4,0.6,9.2,.
CCOC(=O)CN1C(=O)S/C(=C/c2ccc(O)c([N+](=O)[O-])c2)C1=O,-9.0,-16.5,47.7*,3.6,4.2,5.8
COc1cc2c(cc1OC)C(c1ccccc1[N+](=O)[O-])N(C(C)=O)CC2 (centres undefined),-13.6,-9.1,2.7,1.7,15.3,.
Cc1cccc(C)c1NC(=O)c1ccc([N+](=O)[O-])s1,42.0,1.5,29.3*,-2.3,-6.9,9.7
CC(C)(CO)NCC(O)Cn1cc(C=O)c2ccccc21 (centres undefined),-1.2,7.8,7.3,1.5,-3.8,.
OCCNCc1cc(Br)ccc1OCc1ccc(Cl)cc1Cl,.,.,41.6*,-49.9,.,10.6
CC(C)[C@H](Nc1ccc(C(F)(F)F)cc1[N+](=O)[O-])C(=O)O,-9.6,1.6,40.9*,4.3,4.9,21.5
O=C1c2ccccc2C(=O)N1c1ccccc1,.,.,42.4*,0.6,.,4.4
Cc1cc(NC(=O)CSc2nc3cc(C)c(C)cc3cc2C)no1,-7.8,-1.3,10.8,0.6,-0.3,.
O=C(NC(=O)N1CCN(c2ccc([N+](=O)[O-])cn2)CC1)c1c(Cl)cccc1Cl,-8.6,-8.5,.,.,-1.3,.
COc1ccc(NC(=O)[C@@H]2[C@@H]3C(=O)N(C4CCCCC4)C(=O)[C@@H]3C3c4ccccc4C=CN32)cc1 (some centres undefined),8.7,2.0,63.7*,24.4,6.2,37.7*
Cc1cc(=O)[nH]c(-c2ccccc2OC(F)(F)F)n1,-2.7,5.1,4.9,1.3,3.8,.
